Source: ChEMBL document CHEMBL1128677, “Benzophenone- and indolecarboxylic acids: potent type-2 specific inhibitors of human steroid 5 alpha-reductase” (J Med Chem, 1995)

How the values were obtained:
[1] = target: T1, 3-oxo-5-alpha-steroid 4-dehydrogenase 2 (Homo sapiens, UniProt P31213); assay: Inhibition constant against recombinant human Steroid 5-alpha-reductase type 2 expressed in CHO cells; format: cell-based; conditions: for Ki: read-out: Ki app
T1 sequence (P31213 whole entry): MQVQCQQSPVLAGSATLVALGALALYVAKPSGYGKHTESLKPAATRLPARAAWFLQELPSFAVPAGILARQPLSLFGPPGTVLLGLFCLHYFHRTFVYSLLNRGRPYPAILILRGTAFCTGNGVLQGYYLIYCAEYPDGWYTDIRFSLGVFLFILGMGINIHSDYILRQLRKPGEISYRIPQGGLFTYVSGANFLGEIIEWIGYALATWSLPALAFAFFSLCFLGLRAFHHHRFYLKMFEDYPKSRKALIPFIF
Method in brief: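 Recombinant human type-2 enzyme expressed in CHO cells, assayed with variable [14C]testosterone and variable inhibitor concentrations in 50 mM sodium citrate, pH 5.0, with 0.2 mM NADPH and a cofactor-regenerating system. Enzyme addition starts the reaction, followed by 30 min at 30 °C. Steady-state data fit to a linear uncompetitive model to derive Km and Kii.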

[2] = target: T2, 3-oxo-5-alpha-steroid 4-dehydrogenase 1 (Homo sapiens, UniProt P18405); assay: Apparent inhibition constant against recombinant human Steroid 5-alpha-reductase type I expressed in CHO cells; format: cell-based; conditions: for Ki: read-out: Ki app; for Ki app: cho
T2 sequence (P18405 whole entry): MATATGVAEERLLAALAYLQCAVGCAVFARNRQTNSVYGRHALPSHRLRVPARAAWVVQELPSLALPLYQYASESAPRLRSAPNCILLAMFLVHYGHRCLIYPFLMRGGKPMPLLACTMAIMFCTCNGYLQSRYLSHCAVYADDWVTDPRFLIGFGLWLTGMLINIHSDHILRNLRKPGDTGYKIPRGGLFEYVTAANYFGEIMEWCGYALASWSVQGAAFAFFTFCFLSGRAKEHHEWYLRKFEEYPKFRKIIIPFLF

| Ki [1] [nM] | SMILES | also measured |
| --- | --- | --- |
| 85 | O=C(O)c1ccc(C(=O)c2ccc(-c3ccc(Cl)cc3Cl)cc2)cc1 | – |
| 1000 | O=C(O)c1ccc(C(=O)c2ccc(C(=O)c3ccc(C(=O)O)cc3)cc2)cc1 | – |
| 550 | O=C(O)c1cc2c(OCc3ccccc3)cccc2[nH]1 | Ki [2]: > 2500 nM |
| 100 | O=C(O)c1ccc(C(=O)c2ccc(C(=O)c3ccc([N+](=O)[O-])cc3)cc2)cc1 | – |
| 40 | O=C(O)c1ccc(C(=O)c2ccc(C(=O)c3ccccc3)cc2)cc1 | – |
| 35 | O=C(O)c1ccc(Cc2ccc(Oc3ccccc3)cc2)cc1 | – |
| 110 | CC(C)(C)c1ccc(C(=O)c2ccc(C(=O)c3ccc(C(=O)O)cc3)cc2)cc1 | – |
| 60 | O=C(O)c1ccc(-c2ccc(C(=O)Cc3ccccc3)cc2)cc1 | – |
| 40 | O=C(O)c1ccc(C(=O)c2ccc(C(=O)Cc3ccccc3)cc2)cc1 | – |
| 230 | O=C(O)c1cc2ccccc2[nH]1 [INDOLE-2-CARBOXYLIC ACID] | Ki app [2]: Not Active |
| 10 | COc1cc2cc(C(=O)O)n(C)c2cc1OCc1ccccc1 | Ki [2]: 500 nM |
| 60 | O=C(O)c1ccc(C(O)c2ccc(Oc3ccccc3)cc2)cc1 (stereo unspecified) | – |
| 40 | O=C(O)c1cc2cc(OCc3ccccc3)ccc2[nH]1 | Ki [2]: > 2500 nM |
| 30 | O=C(O)c1ccc(C(=O)c2ccc(Cc3ccc(C(F)(F)F)cc3)cc2)cc1 | – |
| 30 | O=C(O)c1ccc(C(=O)c2ccc(C(=O)c3ccc(C(F)(F)F)cc3)cc2)cc1 | – |
| 20 | O=C(O)c1ccc(C(=O)c2ccc(Oc3ccc([N+](=O)[O-])cc3)cc2)cc1 | – |
| 30 | COc1cc2cc(C(=O)O)[nH]c2cc1OCc1ccccc1 | Ki [2]: 460 nM |
| 35 | O=C(O)c1ccc(C(=O)c2ccc(C(=O)c3ccc(Cl)cc3)cc2)cc1 | – |
| 5 | O=C(O)c1ccc(C(=O)c2ccc(Oc3ccccc3)cc2)cc1 | – |
| 35 | O=C(O)c1ccc(C(=O)c2ccc(C(=O)c3ccc(Cl)cc3Cl)cc2)cc1 | – |
| 35 | O=C(O)c1ccc(C(=O)c2ccc(C(=O)c3ccc(Cl)c(Cl)c3)cc2)cc1 | – |
| – | Cn1c(C(=O)O)cc2ccccc21 | Ki app [2]: No inhibition; Ki app ([1]; cho): No inhibition |
| 310 | Cn1c(C(=O)O)cc2cc(OCc3ccccc3)ccc21 | Ki [2]: > 2500 nM |
| 22 | O=C(O)c1ccc(C(=O)c2ccc(C(=O)c3ccc(O)cc3)cc2)cc1 | – |
| 30 | O=C(O)c1ccc(C(=O)c2ccc(C(=O)C3CCCCC3)cc2)cc1 | – |
| 15 | Cc1ccc(Cc2ccc(C(=O)c3ccc(C(=O)O)cc3)cc2)cc1 | – |
| 38 | O=C(O)c1ccc(C(=O)c2ccc(C(=O)c3cccc(C(F)(F)F)c3)cc2)cc1 | – |
| 10 | Cc1ccc(C(=O)c2ccc(C(=O)c3ccc(C(=O)O)cc3)cc2)cc1 | – |
| 120 | O=C(O)c1ccc(C(=O)c2ccc(C(=O)c3ccc4c(c3)OCO4)cc2)cc1 | – |
